Consider eleven molecules from PMC8059355 (ACS infectious diseases, 2020).

Entries after “also recorded” stand apart in the source; their conditions may differ. Like-named read-outs stand apart in the source and are kept apart here.

What is called EC50 is the concentration needed to bring the measured effect to its halfway point. By CC50 is commonly meant the concentration at which the toxic effect on the cells reaches its halfway point. A low value points to harm at low concentration.

For data set [1], the system named is L. amazonensis intracellular amastigotes. It is filed as cell-based, Leishmania amazonensis. To be noted: read-out: intracellular amastigotes, EC50 ± SE.
For data set [2], the system named is purified L. tarentolae tubulin. The experiment in a line: turbidity tubulin polymerization assay, purified L. tarentolae tubulin. It is filed as biochemical, Leishmania tarentolae. The following applies: read-out: L. tarentolae tubulin polymerization EC50 (estimated); 3 mg/mL tubulin, A340, 30 °C.
In data set [3] the test system is Neospora caninum. The following applies: read-out: Neospora caninum EC50; cited from earlier work.
Data set [4] relates to L. donovani axenic amastigotes. The experiment in a line: alamarBlue assay, L. donovani axenic amastigotes. The following applies: read-out: L. donovani axenic amastigotes, EC50 ± SE, 72 h. Type of data set: cell-based, Leishmania donovani. In outline:
(§1)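 Axenic amastigotes were exposed to a compound dilution series and growth was measured with 10% alamarBlue, fluorescence at 530 nm excitation and 570 nm emission. Each plate held three technical replicates, with at least three biological repeats. Percent growth relative to untreated control was plotted against log10 concentration. EC50 per repeat was fitted by sigmoidal variable-slope nonlinear regression and reported as mean ± SE.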
On the technique in general: The colour change of resazurin is a common sign of viable cells or microbes.

The test system of data set [5] is Entamoeba histolytica trophozoite. The following applies: cited from earlier work.
The test system of data set [6] is L. amazonensis promastigotes. The experiment in a line: alamarBlue assay, L. amazonensis promastigotes. Type of data set: cell-based, Leishmania amazonensis. To be noted: read-out: Promastigote EC50 ± SE, 72 h.
For data set [7], the system named is L. amazonensis promastigotes and amastigotes. The experiment in a line: microscopy of cell division in L. amazonensis promastigotes and amastigotes. It is filed as cell-based, Leishmania amazonensis. To be noted: 48 h at the EC50 72h concentration; for increase in parasites in mid-cell division, promastigotes: compared to DMSO control.
The subject of data set [8] is RAW 264.7 cells.
The test system of data set [9] is L. tarentolae axenic amastigotes. The experiment in a line: alamarBlue assay, L. tarentolae axenic amastigotes. It is filed as cell-based, Leishmania tarentolae. The following applies: read-out: L. tarentolae axenic amastigotes EC50 ± SE. Summed up:
as §1

Data set [10] deals with blood-stage P. falciparum. Nature of the data set: Malaria SYBR green I fluorescence. Type of data set: cell-based, Plasmodium falciparum. The following applies: read-out: P. falciparum EC50 ± SE, 3D7, MSF assay.
The subject of data set [11] is blood-stage Trypanosoma brucei. The experiment in a line: CellTiter-Glo luminescent assay, T. brucei. To be noted: read-out: T. brucei EC50 ± SE. It is filed as cell-based. (ATP-based viability assays read luminescence as a measure of living cells.)
Data set [12] relates to purified L. tarentolae tubulin. Nature of the data set: chemical cross-linking with SW22 probe and competition, fluorescent tubulin band. Type of data set: binding, Leishmania tarentolae. The following applies: for competition with SW22 probe for tubulin, fluorescent band: fully purified tubulin, competitor at 100-fold excess.
For data set [13], the system named is L. amazonensis axenic amastigotes. Type of data set: cell-based, Leishmania amazonensis. To be noted: 24 h at the EC50 72h, densitometry of Western blots. On the technique in general: A western blot detects proteins with antibodies after separation by electrophoresis.
The test system of data set [14] is L. amazonensis promastigotes. The experiment in a line: microscopy of promastigote morphology. The following applies: compared to DMSO control; for increase in pear-shaped promastigotes: 48 h at the EC50 72h; for increase in flagella length: promastigotes, 24 h at the EC50 72h. Type of data set: cell-based, Leishmania amazonensis.
Data set [15] deals with Cryptosporidium parvum. To be noted: read-out: Cryptosporidium parvum EC50; cited from earlier work.
Data set [16] relates to L. amazonensis axenic amastigotes. Type of data set: cell-based, Leishmania amazonensis. To be noted: for EC50: Leishmania amazonensis, 72 h, read-out: EC50 ± SE.
Data set [17] concerns L. amazonensis. The experiment in a line: paclitaxel EC50 72h for La. It is filed as cell-based. To be noted: Leishmania amazonensis, read-out: EC50 72h for La.
[18] abbreviates: L. amazonensis intracellular amastigotes in RAW 264.7 cells, 72 h, luciferase.

As to `N#Cc1nc(-c2ccccc2)oc1S(=O)(=O)c1ccc(Cl)cc1` [MMV676412], the EC50 in data set [1] (setting [18]) was more than 2000 nM.
With `CCc1c(C)nc(-n2nc(C)cc2NC(=O)c2ccccc2SC)[nH]c1=O` [MMV676477], the EC50 in data set [2] is 500 ± 100 nM; in [3], 13 nM; in data set [4] it was 1300 ± 210 nM; in data set [1] (setting [18]) it was 500 ± 20 nM; in data set [6], 2400 ± 35 nM; in data set [9], 11 ± 1.3 nM. The EC50 was 420 ± 19 nM in [10], 190 ± 8.7 nM in data set [11] and 220 nM in data set [15]. Besides, the “Entamoeba histolytica trophozoite proliferation at 10 μM” value in [5] is listed as 56%. In addition, in [7], the “increase in parasites in mid-cell division, promastigotes” value is ~ 2 fold. The molecule also yielded a CC50 in data set [8] of 2200 ± 410 nM. Moreover, the “competition with SW22 probe for tubulin, fluorescent band” value in [12] is reported as “significantly dimmer”. Also, the “proportion of cellular polymeric tubulin” value in data set [13] is reported as “significantly increased”. The “increase in pear-shaped promastigotes” value in data set [14] is on record as 2 fold. In data set [14], the “increase in flagella length” value is ~ 1.5 fold.
As for `CSc1ccccc1C(=O)Oc1cc(C)nc(-n2nc(C)cc2N)n1` [SW10], the “antileishmanial activity (in words)” value in [16] (L. amazonensis) was “essentially inactive; also recorded: nearly inactive”. The concentration for a half-maximal effect (EC50) in data set [6] was more than 50000 nM. Moreover, the CC50 in data set [8] is more than 10000 nM. Besides, the “dimming of the fluorescent tubulin band in presence of competitor” value in data set [12] (L. tarentolae tubulin still including some additional proteins, SW22 probe) is recorded as “No apparent dimming”. Besides, the “competition with SW22 probe for tubulin, fluorescent band” value in data set [12] was “no apparent competition”.
As for `C#CCOc1ccc(C(=O)c2ccc(C(=O)Nc3cc(C)nn3-c3nc(C)c(CC)c(=O)[nH]3)cc2)cc1` [SW22, N-(1-(5-ethyl-4-methyl-6-oxo-1,6-dihydropyrimidin-2-yl)-3-methyl-1H-pyra-zol-5-yl)-4-(4-(prop-2-yn-1-yloxy)benzoyl) benzamide], the EC50 in data set [6] was 6700 ± 53 nM. Besides, the CC50 in data set [8] amounted to 1300 ± 42 nM.
For `CCc1c(C)nc(-n2nc(C)cc2NC(=O)c2ccc(F)c(Cl)c2)[nH]c1=O` [SW41], the EC50 turned out to be 310 ± 38 nM in [4], 220 ± 13 nM in data set [1] (setting [18]) and 780 ± 29 nM in [6]. Besides, the CC50 in data set [8] came out at 2400 ± 100 nM.
Consider `C[C@@H]1[C@H](O)[C@@H](C)/C=C/C=C/C=C/C=C/C=C/C=C/C=C/[C@H](O[C@@H]2O[C@H](C)[C@@H](O)[C@H](N)[C@@H]2O)C[C@@H]2O[C@](O)(C[C@@H](O)C[C@@H](O)[C@H](O)CC[C@@H](O)C[C@@H](O)CC(=O)O[C@H]1C)C[C@H](O)[C@H]2C(=O)O` [amphotericin B, reference compound], for which the EC50 in data set [16] came to 53 ± 4.4 nM; in [1] (Leishmania amazonensis, RAW264.7, 72 h), 65 ± 26 nM.
Consider `CC(C)(C)[C@H]1CC[C@H](CC2=C(O)C(=O)c3ccccc3C2=O)CC1` [buparvaquone], for which the EC50 in data set [16] is 12 ± 1.1 nM.
Same read-out and setting: next, `C[C@]1(COc2ccc(N3CCC(Oc4ccc(OC(F)(F)F)cc4)CC3)cc2)Cn2cc([N+](=O)[O-])nc2O1` [delamanid]: 31 ± 3.5 nM.
Take `CCCCCCCCCCCCCCCCOP(=O)([O-])OCC[N+](C)(C)C` [miltefosine]: the EC50 in [16] was 1200 ± 280 nM. Moreover, the “effect on L. amazonensis cell division” value in data set [7] is “did not affect L. amazonensis cell division”. Also, in [14], the “increase in pear-shaped promastigotes” value is “did not affect” and the “increase in flagella length” value was “did not affect”.
For the molecule `CC(=O)Oc1ccccc1C(=O)Nc1ncc([N+](=O)[O-])s1` [nitazoxanide], the half-maximal effective concentration (EC50) in data set [16] stood at 590 ± 100 nM.
For the molecule `CC(=O)O[C@H]1C(=O)[C@@]2(C)[C@H]([C@H](OC(=O)c3ccccc3)[C@]3(O)C[C@H](OC(=O)[C@H](O)[C@@H](NC(=O)c4ccccc4)c4ccccc4)C(C)=C1C3(C)C)[C@]1(OC(C)=O)CO[C@@H]1C[C@@H]2O` [paclitaxel], the EC50 in data set [2] was 1300 ± 100 nM. For the same molecule, the “increase in parasites in mid-cell division, promastigotes” value in data set [7] is listed as ~ 2 fold. Further, the EC50 in data set [17] stood at 760 ± 8.3 nM. In data set [13], the “proportion of cellular polymeric tubulin” value was “significantly increased”. Also, in data set [14], the “increase in pear-shaped promastigotes” value came out at 2 fold and the “increase in flagella length” value is listed as ~ 1.5 fold.
